B1: Clone 1B: 3xFLAG-tagged human aldolase C aa 101-210, 16 kDa (protein, UniProt P09972 101-210, looked up, fragment)
chain: KGIVVGIKVDKGVVPLAGTDGETTTQGLDGLSERCAQYKKDGADFAKWRCVLKISERTPSALAILENANVLARYASICQQNGIVPIVEPEILPDGDHDLKRCQYVTEKVL
modifications: 3xFLAG tag
B2: Clone 1: 3xFLAG-tagged human aldolase C aa 1-210, 26 kDa (protein, UniProt P09972 1-210, looked up, fragment)
chain: MPHSYPALSAEQKKELSDIALRIVAPGKGILAADESVGSMAKRLSQIGVENTEENRRLYRQVLFSADDRVKKCIGGVIFFHETLYQKDDNGVPFVRTIQDKGIVVGIKVDKGVVPLAGTDGETTTQGLDGLSERCAQYKKDGADFAKWRCVLKISERTPSALAILENANVLARYASICQQNGIVPIVEPEILPDGDHDLKRCQYVTEKVL
modifications: 3xFLAG tag
B3: full-length: 3xFLAG-tagged human aldolase C aa 1-364, 43 kDa (protein, UniProt P09972 1-364, looked up)
chain: MPHSYPALSAEQKKELSDIALRIVAPGKGILAADESVGSMAKRLSQIGVENTEENRRLYRQVLFSADDRVKKCIGGVIFFHETLYQKDDNGVPFVRTIQDKGIVVGIKVDKGVVPLAGTDGETTTQGLDGLSERCAQYKKDGADFAKWRCVLKISERTPSALAILENANVLARYASICQQNGIVPIVEPEILPDGDHDLKRCQYVTEKVLAAVYKALSDHHVYLEGTLLKPNMVTPGHACPIKYTPEEIAMATVTALRRTVPPAVPGVTFLSGGQSEEEASFNLNAINRCPLPRPWALTFSYGRALQASALNAWRGQRDNAGAATEEFIKRAEVNGLAAQGKYEGSGEDGGAAAQSLYIANHAY
modifications: full-length 3xFLAG tag
B4: Clone 2: 3xFLAG-tagged human aldolase C aa 101-300, 25 kDa (protein, UniProt P09972 101-300, looked up, fragment)
chain: KGIVVGIKVDKGVVPLAGTDGETTTQGLDGLSERCAQYKKDGADFAKWRCVLKISERTPSALAILENANVLARYASICQQNGIVPIVEPEILPDGDHDLKRCQYVTEKVLAAVYKALSDHHVYLEGTLLKPNMVTPGHACPIKYTPEEIAMATVTALRRTVPPAVPGVTFLSGGQSEEEASFNLNAINRCPLPRPWALTF
modifications: 3xFLAG tag
B5: Clone 1A: 3xFLAG-tagged human aldolase C aa 1-100, 15 kDa (protein, UniProt P09972 1-100, looked up, fragment)
chain: MPHSYPALSAEQKKELSDIALRIVAPGKGILAADESVGSMAKRLSQIGVENTEENRRLYRQVLFSADDRVKKCIGGVIFFHETLYQKDDNGVPFVRTIQD
modifications: 3xFLAG tag

Test system: 9F mAb
Assay: Immunoblot of 3xFLAG-tagged aldolase C fragments in Neuro2a lysates with 9F mAb
Type: binding, mouse
Conditions: Neuro2a total protein lysates; 15% SDS-PAGE; 9F 1:1000; ECL
Method in brief: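 Neuro2a cells were plated without antibiotics to reach 70–90% confluence, transfected with lipofectamine 2000, given fresh medium at 6h and grown 48h at 37 °C. Lysis was 30 min on ice in 50mM Tris-HCl pH 7.5, 150mM NaCl, 0.1% Triton X-100 and 0.5 mM PMSF, cleared at 16000xg. Blots went onto nitrocellulose, blocked 1h in 5% milk/T-PBS. Primary 1h RT or overnight 4 °C; HRP anti-mouse 1:5000, 45min. α-tubulin loading control.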

| recognition of 3xFLAG-tagged aldolase C fragment by 9F mAb | Molecule |
| --- | --- |
| recognized | B2 |
| recognized | B3 |
| absence of ECL signal | B4 |
| detected | B5 |

| Molecule | recognition of 3xFLAG-tagged aldolase C fragment by 9F mAb |
| --- | --- |
| B1 | detected Clone 1A (15kDa) but not Clone 1B |
